Data taken from ChEMBL document CHEMBL3091335, “Design and synthesis of potent and selective P2X₃ receptor antagonists derived from PPADS as potential pain modulators” (Eur J Med Chem, 2013).
pIC50: −log10 of the molar value. Active and inactive are the calls of the source. No cut-off for these calls is given here.

Experiments:
[1] = target: T1, P2X purinoceptor 7 (Homo sapiens) (UniProt Q99572); experiment: Antagonist activity at human P2X7 receptor expressed in HEK293 cells assessed as inhibition of BzATP-induced accumulation of ethidium+ at 10 uM after 120 mins by fluorescence assay relative to control; format: cell-based
T1 sequence (whole entry): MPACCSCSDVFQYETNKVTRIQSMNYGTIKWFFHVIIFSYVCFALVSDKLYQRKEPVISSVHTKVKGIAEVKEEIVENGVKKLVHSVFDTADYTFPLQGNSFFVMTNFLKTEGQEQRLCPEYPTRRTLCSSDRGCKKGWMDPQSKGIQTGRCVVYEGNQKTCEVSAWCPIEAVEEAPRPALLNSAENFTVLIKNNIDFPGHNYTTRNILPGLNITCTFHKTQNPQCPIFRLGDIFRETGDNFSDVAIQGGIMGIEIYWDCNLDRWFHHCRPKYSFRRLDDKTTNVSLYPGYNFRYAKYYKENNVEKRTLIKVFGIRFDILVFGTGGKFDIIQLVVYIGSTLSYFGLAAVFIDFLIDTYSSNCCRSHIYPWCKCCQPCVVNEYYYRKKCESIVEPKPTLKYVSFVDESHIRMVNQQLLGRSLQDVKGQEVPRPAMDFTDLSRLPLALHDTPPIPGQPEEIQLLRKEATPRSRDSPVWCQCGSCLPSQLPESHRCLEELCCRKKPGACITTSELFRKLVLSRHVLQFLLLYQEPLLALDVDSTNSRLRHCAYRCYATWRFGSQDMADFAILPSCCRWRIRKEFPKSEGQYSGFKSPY
In short: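 HEK293 cells expressing hP2X7 were grown in DMEM with 10% FBS at 37 °C under 5% CO2, harvested with trypsin/EDTA and resuspended at 2.5 × 10⁶ cells/mL in KCl/glucose/EDTA/HEPES buffer (pH 7.4) with ethidium bromide. Cells were plated at 2 × 10⁵ cells/well with BzATP and incubated at 37 °C for 120 min. Fluorescence was read at ex 530/em 590 nm; mean ± SEM, n≥3.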

P2X purinoceptor 3 = target: T2, P2X purinoceptor 3 (Homo sapiens, UniProt P56373); experiment: Antagonist activity at recombinant human P2X3 receptor expressed in Xenopus oocytes assessed as inhibition of ATP-induced ion current preincubated for 20 mins followed by ATP addition by two-electrode voltage clamp assay; format: cell-based
T2 sequence (P56373 whole entry): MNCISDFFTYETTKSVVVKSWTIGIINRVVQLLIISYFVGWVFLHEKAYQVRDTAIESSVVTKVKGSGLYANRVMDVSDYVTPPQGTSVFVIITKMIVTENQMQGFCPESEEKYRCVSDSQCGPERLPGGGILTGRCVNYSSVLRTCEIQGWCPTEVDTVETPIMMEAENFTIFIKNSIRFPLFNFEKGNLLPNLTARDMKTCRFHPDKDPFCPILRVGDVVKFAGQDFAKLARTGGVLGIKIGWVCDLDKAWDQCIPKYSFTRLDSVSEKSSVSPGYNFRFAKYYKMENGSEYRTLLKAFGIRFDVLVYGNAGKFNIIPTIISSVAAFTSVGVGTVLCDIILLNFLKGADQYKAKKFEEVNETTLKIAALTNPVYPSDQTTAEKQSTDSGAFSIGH
In short: (§1)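 Defolliculated Xenopus oocytes were injected with mP2X1 or hP2X3 cRNA (40 nL), held 24 h at 18 °C in Barth's solution, then stored at 4 °C for up to 12 days. Two-electrode voltage clamp was run at Vh −70 mV in HEPES/BaCl2 buffer at pH 7.5. ATP was superfused for 60–120 s with 20 min washout. Currents were normalized to the ATP response, giving % inhibition or IC50 from inhibition curves; mean ± SEM, n≥3.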

[2] = target: T3, P2X purinoceptor 1 (Mus musculus) (UniProt P51576); experiment: Antagonist activity at recombinant mouse P2X1 receptor expressed in Xenopus oocytes assessed as inhibition of ATP-induced ion current at 10 uM preincubated for 20 mins followed by ATP addition by two-electrode voltage clamp assay relative to control; format: cell-based; in short: as §1
T3 sequence (whole entry): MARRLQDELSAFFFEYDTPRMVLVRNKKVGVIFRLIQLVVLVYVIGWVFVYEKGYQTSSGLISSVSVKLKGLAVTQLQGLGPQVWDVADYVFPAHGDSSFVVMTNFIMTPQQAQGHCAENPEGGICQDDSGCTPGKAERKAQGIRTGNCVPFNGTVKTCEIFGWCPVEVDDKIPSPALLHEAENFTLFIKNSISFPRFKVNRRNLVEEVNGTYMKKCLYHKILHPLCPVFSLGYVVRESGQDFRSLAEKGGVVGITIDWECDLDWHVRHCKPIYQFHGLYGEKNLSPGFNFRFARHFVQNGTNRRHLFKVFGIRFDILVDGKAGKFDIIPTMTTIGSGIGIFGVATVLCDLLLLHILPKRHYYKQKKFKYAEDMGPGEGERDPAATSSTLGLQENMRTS

[3] = target: T4, P2X purinoceptor 3 (Homo sapiens) (UniProt P56373); experiment: Antagonist activity at recombinant human P2X3 receptor expressed in Xenopus oocytes assessed as inhibition of ATP-induced ion current at 10 uM preincubated for 20 mins followed by ATP addition by two-electrode voltage clamp assay relative to control; format: cell-based; in short: as §1
T4 sequence (whole entry): T2 sequence (P56373 whole entry)

[4] = Antinociceptive activity in rat spinal dorsal horn assessed as inhibition of electrically-stimulated long term potentiation at 20 uM by Di-4-ANEPPS dye-based assay relative to control; format: functional; settings: Dorsal horn of spinal cord
In short: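 Ex vivo rat spinal cord slices (0.5 mm) loaded with voltage-sensitive dye Di-4-ANEPPS; optical signal in dorsal horn monitored before and after LTP induction by 2 Hz electrical stimulation (0.5 msec pulse) for 2 min. Expressed as % inhibition of LTP with compound treatment; means ± SD of 4 samples; pregabalin positive control.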

P2X purinoceptor 1 [5] = target: T5, P2X purinoceptor 1 (Mus musculus, UniProt P51576); experiment: Antagonist activity at recombinant mouse P2X1 receptor expressed in Xenopus oocytes assessed as inhibition of ATP-induced ion current preincubated for 20 mins followed by ATP addition by two-electrode voltage clamp assay; format: cell-based; in short: as §1
T5 sequence (P51576 whole entry): T3 sequence (whole entry)

P2X purinoceptor 1 [6] = target: T5, P2X purinoceptor 1; experiment: Antagonist activity at mouse P2X1 receptor
[7] = target: T4, P2X purinoceptor 3 (Homo sapiens); experiment: Antagonist activity at recombinant human P2X3 receptor expressed in Xenopus oocytes assessed as inhibition of ATP-induced ion current at 1 uM preincubated for 15 mins followed by ATP addition by two-electrode voltage clamp assay relative to control; format: cell-based
[8] = target: T6, P2X2/P2X3 receptor (Rattus norvegicus) (UniProt P49653+P49654); experiment: Antagonist activity at recombinant rat P2X2/3 receptor expressed in Xenopus oocytes assessed as inhibition of ATP-induced ion current at 100 nM preincubated for 15 mins followed by ATP addition by two-electrode voltage clamp assay relative to control; format: cell-based
[9] = target: T6, P2X2/P2X3 receptor (Rattus norvegicus); experiment: Antagonist activity at recombinant rat P2X2/3 receptor expressed in Xenopus oocytes assessed as inhibition of ATP-induced ion current at 1 uM preincubated for 15 mins followed by ATP addition by two-electrode voltage clamp assay relative to control; format: cell-based
[10] = target: T4, P2X purinoceptor 3 (Homo sapiens); experiment: Antagonist activity at recombinant human P2X3 receptor expressed in Xenopus oocytes assessed as inhibition of ATP-induced ion current at 100 nM preincubated for 15 mins followed by ATP addition by two-electrode voltage clamp assay relative to control; format: cell-based

| SMILES | inhibition [1] | pIC50 (P2X purinoceptor 3) | inhibition [2] [%] | inhibition [3] | other results |
| --- | --- | --- | --- | --- | --- |
| Cc1nc(Cc2ccc(Oc3ccccc3)cc2)c(C(=O)O)c(C(=O)O)c1O | inactive | 5.98 | 40 | – | – |
| COc1cccc(CCc2nc(C)c(O)c(C(=O)O)c2C(=O)O)c1 | inactive | – | 52.4 | 45.5% | – |
| COc1cccc(CCc2nc(C)c(O)c(C(C)=O)c2C(=O)O)c1 | inactive | – | 29.9 | 15.8% | – |
| Cc1cc(C(=O)O)c(C(=O)O)c(NC(=O)c2ccccc2)n1 | inactive | – | – | inactive | – |
| Cc1nc(CC(c2ccccc2)c2ccccc2)c(C(=O)O)c(C(=O)O)c1O | inactive | 6.08 | 42 | – | – |
| CC(=O)c1c(O)c(C)nc(CCc2ccccc2)c1C(=O)O | inactive | – | 47.9 | 37.3% | – |
| Cc1nc(Cc2ccccc2Oc2ccccc2)c(C(=O)O)c(C(=O)O)c1O | inactive | 5.53 | 49.6 | – | – |
| Cc1nc(CCc2cccc(Oc3ccccc3)c2)c(C(=O)O)c(C(=O)O)c1O | inactive | 6.23 | 38.3 | – | – |
| COc1ccccc1CCc1nc(C)c(O)c(C(C)=O)c1C(=O)O | inactive | – | 11.4 | 6.3% | – |
| Cc1nc(Cc2cccc(Oc3ccccc3)c2)c2c(c1O)C(O)OC2=O (configuration not stated) | 27.1% | 6.19 | 45 | – | – |
| Cc1nc(Cc2cccc3ccccc23)c(CCC(=O)O)c(C=O)c1O | 43.4% | 6.20 | – | – | – |
| Cc1nc(COCc2ccccc2)c(C(=O)O)c(C(=O)O)c1O | inactive | – | – | 23.1% | – |
| CC(C)C[C@H](CN)CC(=O)O [PREGABALIN] | – | – | – | – | inhibition at 20 µM [4]: 31% |
| Cc1nc(CCc2ccc(C(=O)O)cc2)c(C(=O)O)c(C(=O)O)c1O | inactive | 6.34 | – | – | pIC50 (P2X purinoceptor 1 [5]): 6.57 |
| Cc1nc(Cc2cccc3ccccc23)c(C(=O)O)c(C(=O)O)c1O | inactive | 5.90 | 48.7 | – | – |
| Cc1nc(Cc2cccc(Oc3ccccc3)c2)c(/C=C/C(=O)O)c(C(=O)O)c1O | inactive | 6.42 | 33.7 | – | – |
| Cc1nc(Cc2cccc(Oc3ccccc3)c2)c(CCC(=O)O)c(C(=O)O)c1O | inactive | 6.20 | 31.7 | – | – |

| SMILES | inhibition [1] | pIC50 (P2X purinoceptor 3) | inhibition [2] [%] | inhibition [3] | other results |
| --- | --- | --- | --- | --- | --- |
| Cc1nc(/N=N/c2ccc(S(=O)(=O)O)cc2S(=O)(=O)O)c(COP(=O)(O)O)c(C=O)c1O | – | – | – | – | pIC50 (P2X purinoceptor 1 [6]): 7.00 |
| Cc1nc(Cc2cccc(Oc3ccccc3)c2)c(/C=C/C(=O)O)c(C=O)c1O | 15.1% | 7.22 | 18.3 | – | inhibition at 20 µM [4]: 65%; inhibition [7]: 77.4%; inhibition [8]: 49.2%; inhibition [9]: 70.8%; inhibition [10]: 59.7% |
| COc1ccccc1CCc1nc(C)c(O)c(C(=O)O)c1C(=O)O | inactive | – | 49.8 | 34.5% | – |
| Cc1nc(Cc2cccc3ccccc23)c2c(c1O)C(O)OC2=O (configuration not stated) | 14.8% | 6.07 | – | – | – |
| COc1ccc(CCc2nc(C)c(O)c(C(=O)O)c2C(=O)O)cc1 | inactive | 6.34 | – | – | pIC50 (P2X purinoceptor 1 [5]): 6.35 |
| Cc1nc(/C=C/c2ccccc2)c(C(=O)O)c(C(=O)O)c1O | inactive | 6.04 | – | – | pIC50 (P2X purinoceptor 1 [5]): 6.11 |
| Cc1nc(-c2cccc(Oc3ccccc3)c2)c(C(=O)O)c(C(=O)O)c1O | inactive | 5.48 | 49.7 | – | – |
| Cc1nc(NC(=O)c2ccccc2)c(C(=O)O)c(C(=O)O)c1O | inactive | 6.14 | – | – | – |
| Cc1nc(Cc2cccc(Oc3ccccc3)c2)c(C(=O)O)c(C(=O)O)c1O | inactive | 6.32 | 41.8 | – | – |
| Cc1nc(Cc2cccc3ccccc23)c(/C=C/C(=O)O)c(C=O)c1O | 48.4% | 6.84 | 22 | – | – |
| Cc1nc(NC(=O)c2cccc(Oc3ccccc3)c2)c(C(=O)O)c(C(=O)O)c1O | inactive | 6.03 | – | – | – |
| COc1ccc(CCc2nc(C)c(O)c(C(C)=O)c2C(=O)O)cc1 | inactive | – | 52 | 42.2% | – |
| Cc1nc(Cc2cccc(Oc3ccccc3)c2)c(CCC(=O)O)c(C=O)c1O | 10.2% | 6.44 | 23 | – | – |
| Cc1nc(Cc2ccccc2)c(C(=O)O)c(C(=O)O)c1O | inactive | – | 54.2 | 31.4% | – |
| CC(=O)c1c(O)c(C)nc(/C=C/c2ccccc2)c1C(=O)O | inactive | – | 52.4 | 27.4% | – |
| CC(=O)c1c(O)c(C)nc(Cc2ccccc2)c1C(=O)O | inactive | – | 44.2 | 18.3% | – |
| Cc1nc(CCc2ccccc2)c(C(=O)O)c(C(=O)O)c1O | inactive | 6.10 | – | – | pIC50 (P2X purinoceptor 1 [5]): 6.19 |
